In experiment [1] the test system is Mycobacterium tuberculosis. The experiment is described as follows: Antimicrobial activity against isoniazid and rifampin-resistant Mycobacterium tuberculosis clinical isolates after 7 days by broth microdilution assay. In kind it is functional. The conditions noted are these: 168 h. The procedure, abridged:
(§1)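 Alamar Blue broth microdilution in 7H9GC broth (Middlebrook 7H9 base, glycerol, Casitone, 10% OADC). Drug stock 1 mg/ml in 100% DMSO, diluted in broth to a final 0.03 to 8 μg/ml. M. tuberculosis H37Rv served as the susceptible-strain control. Isoniazid and rifampin resistance was assigned beforehand by the proportion method.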
In general terms: Dilution methods test growth across graded concentrations, often in twofold steps.

Experiment [2] deals with Mycobacterium tuberculosis. The experiment is described as follows: Antimicrobial activity against isoniazid or rifampin-resistant Mycobacterium tuberculosis clinical isolates after 7 days by broth microdilution assay. The class given is functional. The conditions noted are these: 168 h. The procedure, abridged: as §1

For one compound, MIC50 and MIC90 results are on record in ChEMBL document CHEMBL1255469, “In vitro activity of a new isothiazoloquinolone, ACH-702, against Mycobacterium tuberculosis and other mycobacteria” (2010).

Values after ≈ are worked out from the molar mass of the structure shown.

In experiment [1], `COc1c(N2CC[C@@H](C(C)(C)N)C2)c(F)cc2c(=O)c3c(=O)[nH]sc3n(C3CC3)c12` displayed an MIC50 of 0.06 µg/mL (≈ 0.139 µM) and an MIC90 of 0.12 µg/mL (≈ 0.277 µM). Moreover, in experiment [2], the MIC50 came out at 0.12 µg/mL (≈ 0.277 µM) and the MIC90 was 0.12 µg/mL (≈ 0.277 µM).

One may read the MIC50 as the lowest concentration that inhibits either 50% of growth or 50% of the strains tested, depending on the study. As usually defined, the MIC90 is an inhibitory concentration at the 90% level, which refers to growth in some studies and to a panel of isolates in others.
